Measurements gathered from unrelated publications.
Protocols differ between the studies behind these lines.
Target: MAP kinase-activated protein kinase 5 (MAPKAPK5, Homo sapiens, UniProt Q8IW41)
One construct used (Q8IW41 1-473): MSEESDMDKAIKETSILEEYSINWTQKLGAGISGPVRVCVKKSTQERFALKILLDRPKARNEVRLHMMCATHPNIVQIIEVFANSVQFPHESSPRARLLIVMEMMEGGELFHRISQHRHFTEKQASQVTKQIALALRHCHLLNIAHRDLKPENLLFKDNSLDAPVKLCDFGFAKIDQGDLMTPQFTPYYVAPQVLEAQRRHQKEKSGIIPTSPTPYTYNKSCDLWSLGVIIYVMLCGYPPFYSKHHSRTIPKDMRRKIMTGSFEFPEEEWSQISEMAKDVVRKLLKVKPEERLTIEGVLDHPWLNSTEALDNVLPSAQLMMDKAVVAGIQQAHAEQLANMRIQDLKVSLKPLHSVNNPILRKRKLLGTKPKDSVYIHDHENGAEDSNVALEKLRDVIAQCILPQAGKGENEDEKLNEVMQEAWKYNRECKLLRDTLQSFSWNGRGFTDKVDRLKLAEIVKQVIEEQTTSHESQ

| Structure (SMILES) | assay | conditions | measurement | value |
| --- | --- | --- | --- | --- |
| Cn1cncc1[C@](O)(COc1ccc(C#N)cc1-c1ccc(OC(F)(F)F)cc1)c1ccc(C#N)cc1 | cell-free assay, competition with immobilised ligand | 1 µM | remaining binding | 90% |
| CC(C)(C)c1cc(C=C(C#N)C#N)cc(Br)c1O | enzyme activity, inhibitor | 0.5 µM | remaining activity | 97.4% |
| N#CC1(c2ccccn2)CCN(Cc2cc(C(=O)O)c(=O)n3ccccc23)CC1 | cell-free assay, competition with immobilised ligand | 1 µM | remaining binding | 56% |
| C#Cc1n[nH]c2c(-c3cn([C@@H](C)c4ccccc4)c(=O)[nH]c3=O)cc(F)cc12 | enzyme activity, inhibitor | 0.1 µM | inhibition | 1.8% |
| Cn1cc(-c2cccc(N3CCc4c(sc5c4CC(C)(C)C5)C3=O)c2CO)cc(Nc2ccncn2)c1=O | enzyme activity, inhibitor | 1 µM | inhibition | 3% |
| COc1cc(Nc2ncc(F)c(Nc3ccc4c(n3)NC(=O)C(C)(C)O4)n2)cc(OC)c1OC | binding, competition with immobilised ligand | 10 µM | inhibition | 19% |
| Nc1ncc(-c2nc(N3CCOCC3)nc(N3CCOCC3)n2)c(C(F)F)n1 | binding, competition with immobilised ligand | 10 µM | remaining binding | 72% |
| O=c1[nH]c2ccccc2n1C1CCN(Cc2ccc(-c3[nH]c4cc5ncnc5cc4nc3-c3ccccc3)cc2)CC1 | cell-free assay | 0.5 µM | remaining signal | 97.4% |
| Cn1cc(-c2cc(F)cc(N3CCn4c(cc5c4CCCC5)C3=O)c2CO)cc(Nc2ccc(N3CCN(C4COC4)CC3)cn2)c1=O | enzyme activity, inhibitor | 0.1 µM | inhibition | 9% |
| C#Cc1n[nH]c2c(-c3cn(C(C)c4ccccn4)c(=O)[nH]c3=O)cc(F)cc12 (centres unmarked) | enzyme activity, inhibitor | 1 µM | inhibition | 5.8% |
| COc1ncccc1-c1cnn2ccc(N3CCN(C(=O)OC(C)C)CC3)nc12 | binding, competition with immobilised ligand | 1 µM | remaining binding | 100% |
